Activity calls are given as the source filed them. The rule behind the calls is not given here.

The nature of data set [1]: Drug uptake in mouse 4T1.2 cell lysosomes at 5 uM encapsulated within cucurbit[8]uril after 20 mins by LysoTracker Green staining based laser scanning confocal microscopic method. The data set is classed as ADME, Lysosome.
For data set [2], the system named is 4T1.2. In words: Growth inhibition of mouse 4T1.2 cells up to 20000 nM after 48 hrs by MTT assay. The class given is functional, cell-based. Background: Formazan colour is commonly taken as a measure of viable cells.
Data set [3] deals with 4T1.2. In words: Growth inhibition of mouse 4T1.2 cells up to 20000 nM encapsulated within cucurbit[8]uril after 48 hrs by MTT assay. The data set is classed as functional, cell-based.
In data set [4] the test system is Mus musculus. The data set is described as follows: Toxicity in Balb/c mouse assessed as body weight loss at 2 mg/kg, iv administered twice weekly for 2 weeks relative to control. The data set is classed as organism-based. To be noted: in vivo, 336 h. The method in brief: (§1)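 Non-tumor-bearing female Balb/c mice (9 weeks old), four per group, were dosed iv by tail vein on days 0, 3, 7 and 10. Dose was 2 mg/kg as mitoxantrone (complex adds 3 mg/kg Q[8]) in 0.9% saline vehicle. Body weight was recorded daily and expressed as mean change from baseline.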

Data set [5] concerns Mus musculus. In words: Toxicity in Balb/c mouse assessed as body weight loss at 3 mg/kg, iv encapsulated within cucurbit[8]uril administered twice weekly for 2 weeks. The class given is organism-based. To be noted: in vivo, 336 h. In a few lines:
as §1

In data set [6] the test system is Mus musculus. In words: Toxicity in Balb/c mouse implanted with mouse 4T1.2 cells assessed as body weight loss at 3 mg/kg, iv encapsulated within cucurbit[8]uril administered twice weekly for 2 weeks. The data set is classed as organism-based. The note with it: in vivo, 336 h. In a few lines:
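Mice bore orthotopic 4T1.2 mammary fat pad tumors, with treatment begun on day 8. Dosing was iv twice weekly for 2 weeks at 2 mg/kg mitoxantrone plus 3 mg/kg Q[8], in saline vehicle. Body weight was monitored. Culling at >20% weight loss, tumor >1500 mm3, or metastatic distress.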

The subject of data set [7] is 4T1.2. The data set is described as follows: Antitumor activity against mouse 4T1.2 cells implanted in Balb/c mouse assessed as tumor growth inhibition at 2 mg/kg, iv administered twice weekly for 2 weeks. The data set is classed as functional, organism-based. In a few lines: (§2)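 Female Balb/c mice given 1 × 105 4T1.2 cells into the fourth mammary fat pad. Dosing started once tumors were palpable on day 8. Dosed iv by tail vein twice weekly for 2 weeks, 2 mg/kg as mitoxantrone (complex adds 3 mg/kg Q[8]), in 0.9% saline vehicle. Primary tumors measured with digital calipers. Groups n = 10–11. One-way ANOVA against vehicle.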

Data set [8] deals with 4T1.2. In words: Antitumor activity against mouse 4T1.2 cells implanted in Balb/c mouse assessed as tumor growth inhibition at 3 mg/kg, iv encapsulated within cucurbit[8]uril administered twice weekly for 2 weeks. The data set is classed as functional, organism-based. In a few lines:
as §2

Data set [9] relates to 4T1.2. The data set is described as follows: Antitumor activity against mouse 4T1.2 cells implanted in Balb/c mouse assessed as mouse survival time at 3 mg/kg, iv encapsulated within cucurbit[8]uril administered twice weekly for 2 weeks measured up to 33 days. The data set is classed as functional. The method in brief: (§3)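 Female Balb/c mice given 1 × 10^5 4T1.2 cells into the fourth mammary fat pad. Treatment started on day 8 once tumours were palpable: 2 mg/kg mitoxantrone-equivalent (complex formulation also 3 mg/kg Q[8]) or 0.9% saline vehicle, by tail-vein iv, twice weekly for 2 weeks. Monitored to day 33. Culled at >20% weight loss, tumour >1500 mm3 or metastatic distress. Kaplan–Meier analysis with log-rank test.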

Data set [10] has as its system 4T1.2. In words: Antitumor activity against mouse 4T1.2 cells implanted in Balb/c mouse assessed as mouse survival rate at 2 mg/kg, iv administered twice weekly for 2 weeks measured up to 33 days (rvb = 30%). The class given is functional. To be noted: 4T1.2, iv. The method in brief:
as §3

Data set [11] in a line: Drug uptake in mouse 4T1.2 cell at 5 uM after 4 hrs by laser scanning confocal microscopic method.
Data set [12] in a line: Drug uptake in mouse 4T1.2 cell at 5 uM encapsulated within cucurbit[8]uril after 4 hrs by laser scanning confocal microscopic method.

Take `O=C1c2c(O)ccc(O)c2C(=O)c2c(NCCNCCO)ccc(NCCNCCO)c21` [MITOXANTRONE]: the Drug uptake result in data set [1], in data set [11] and in data set [12] was “Active” in each case. For the same compound, the “growth inhibition (GI)” value with 4T1.2 [2] and with 4T1.2 [3] was “Active” throughout. Further, the Activity in the data set with Mus musculus [4] was 15%; with Mus musculus [5] it was “Non-Toxic”; with Mus musculus [6], “Non-Toxic”. In addition, the TGI entry in the data set with 4T1.2 [7] and with 4T1.2 [8] was “Active” each time. Moreover, the Survival with 4T1.2 [9] came to 26 days. Also, the survival at 2 mg/kg in the data set with 4T1.2 [10] amounted to 60%.

Values taken from ChEMBL document CHEMBL3994676, “Encapsulation of Mitoxantrone within Cucurbit[8]uril Decreases Toxicity and Enhances Survival in a Mouse Model of Cancer” (ACS Med Chem Lett, 2017).
